≈ marks a conversion by molar mass, not a printed value.
Experiments:
Plasmodium falciparum [1] = assay: Antiplasmodial activity against Plasmodium falciparum NF54 by [3H]hypoxanthine incorporation assay; type: functional, organism-based
In short: (§1)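 Modified [3H]-hypoxanthine incorporation assay on P. falciparum asexual cultures, chloroquine and artesunate as references in every run. IC50 values are means of ≥2 independent experiments; individual values mostly within 2-fold (maximum 3-fold).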

Plasmodium falciparum [2] = assay: Antiplasmodial activity against Plasmodium falciparum K1 by [3H]hypoxanthine incorporation assay; type: functional, organism-based; in short: as §1
[3] = Aqueous solubility of the compound at pH 6.5; type: physicochemical; conditions: buffer
[4] = Aqueous solubility of the compound at pH 2; type: physicochemical; conditions: buffer
[5] = Selectivity index, ratio of IC50 for CHO cells to IC50 for Plasmodium falciparum; type: toxicity, cell-based; conditions: hamster, read-out: Ratio IC50
CHO = assay: Cytotoxicity against CHO cells; type: cell-based, Cricetulus griseus; conditions: chinese hamster
[6] = test system: CHO cells (Cricetulus griseus); assay: Cytotoxicity against Chinese hamster CHO cells
[7] = test system: CHO cells (Cricetulus griseus); assay: Selectivity index, ratio of IC50 for Chinese hamster CHO cells to IC50 for Plasmodium falciparum
Liver microsome [8] = assay: Metabolic stability in rat liver microsomes assessed as compound remaining after 30 mins; type: ADME; conditions: 0.5 h
In short: (§2)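 One-point microsomal stability test: compound incubated 30 min with human, rat or mouse liver microsomes; percentage of parent remaining measured.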

Liver = assay: Metabolic stability in mouse liver microsomes assessed as compound remaining after 30 mins; type: ADME; conditions: 0.5 h; in short: as §2
Liver microsome [9] = assay: Metabolic stability in human liver microsomes assessed as compound remaining after 30 mins; type: ADME; conditions: 0.5 h; in short: as §2
Plasmodium berghei = assay: Antimalarial activity against Plasmodium berghei ANKA infected in mouse assessed as reduction in parasitemia at 50 mg/kg/day, po qd administered for 4 days relative to control; type: functional; parameters: Activity: scale not given: the % may be the effect or the level left
In short: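 Mice (n = 3) infected with GFP-transfected P. berghei ANKA; compound in HPMC suspension vehicle given orally once daily at 4, 24, 48 and 72 h after infection. Blood collected day 4 (96 h post-infection); parasitemia by flow cytometry (detection limit 0.1%). Activity = difference in mean % parasitemia between control and treated groups, as % of control.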

[10] = Plasma concentration in mouse infected with Plasmodium berghei ANKA at 50 mg/kg/day, po after 4 hrs by HPLC analysis; type: ADME, organism-based; parameters: route oral
In short: (§3)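 P. berghei-infected mice dosed orally at 50 mg/kg daily for 4 days; blood sampled 1, 4 and 24 h after the first dose and analysed by HPLC for drug levels.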

[11] = Plasma concentration in mouse infected with Plasmodium berghei ANKA at 50 mg/kg/day, po after 1 hr by HPLC analysis; type: ADME, organism-based; parameters: route oral; in short: as §3
[12] = molecular target: Voltage-gated inwardly rectifying potassium channel KCNH2 (Homo sapiens, UniProt Q12809); assay: Inhibition of human ERG channel by patch clamp technique
Sequence of Voltage-gated inwardly rectifying potassium channel KCNH2 (Q12809 whole entry): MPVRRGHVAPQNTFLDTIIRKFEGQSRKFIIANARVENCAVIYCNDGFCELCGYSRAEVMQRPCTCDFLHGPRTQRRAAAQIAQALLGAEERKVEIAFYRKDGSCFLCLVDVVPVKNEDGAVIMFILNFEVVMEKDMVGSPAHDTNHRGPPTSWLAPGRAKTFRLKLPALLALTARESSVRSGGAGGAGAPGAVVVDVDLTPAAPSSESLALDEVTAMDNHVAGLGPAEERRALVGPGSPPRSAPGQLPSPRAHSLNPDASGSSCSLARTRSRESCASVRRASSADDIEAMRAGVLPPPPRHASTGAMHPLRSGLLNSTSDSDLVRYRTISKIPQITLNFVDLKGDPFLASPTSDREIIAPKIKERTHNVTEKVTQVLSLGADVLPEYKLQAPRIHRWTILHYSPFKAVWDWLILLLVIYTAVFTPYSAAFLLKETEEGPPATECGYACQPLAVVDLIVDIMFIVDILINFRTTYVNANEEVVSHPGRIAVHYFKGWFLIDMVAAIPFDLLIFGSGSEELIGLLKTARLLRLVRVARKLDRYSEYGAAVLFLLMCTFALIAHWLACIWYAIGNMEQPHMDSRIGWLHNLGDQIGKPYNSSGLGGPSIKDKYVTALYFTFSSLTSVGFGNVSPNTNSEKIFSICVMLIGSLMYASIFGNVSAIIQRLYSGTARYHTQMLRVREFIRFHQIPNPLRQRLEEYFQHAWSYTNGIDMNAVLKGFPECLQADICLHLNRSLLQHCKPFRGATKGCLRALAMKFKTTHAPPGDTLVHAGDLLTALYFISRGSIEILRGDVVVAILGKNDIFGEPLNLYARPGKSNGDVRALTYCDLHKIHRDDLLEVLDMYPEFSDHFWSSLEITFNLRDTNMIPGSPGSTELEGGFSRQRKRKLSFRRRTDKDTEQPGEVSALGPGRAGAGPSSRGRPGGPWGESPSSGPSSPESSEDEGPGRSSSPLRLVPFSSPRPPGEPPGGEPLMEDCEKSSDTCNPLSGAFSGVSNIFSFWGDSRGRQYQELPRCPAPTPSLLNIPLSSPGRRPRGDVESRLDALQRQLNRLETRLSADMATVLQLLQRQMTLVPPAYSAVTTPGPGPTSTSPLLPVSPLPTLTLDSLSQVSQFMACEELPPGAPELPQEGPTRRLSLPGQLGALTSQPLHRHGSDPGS

## CS(=O)(=O)c1cncc(-c2cnc3ccc(-c4cccc(S(=O)(=O)C5CC5)c4)nn23)c1
Plasmodium falciparum [1]
  IC50: 0.037 µM
Plasmodium falciparum [2]
  IC50: 0.031 µM
[3]
  solubility: < 5 µM
[4]
  solubility: 18 µM (≈ 8.18 µg/mL)

## NC(=O)c1ccc(-c2cnc3ccc(-c4cccc(S(=O)(=O)C5CC5)c4)nn23)cc1
[5]
  selectivity ratio: > 1000
CHO
  Activity: Non-toxic
Plasmodium falciparum [1]
  IC50: 0.0015 µM
Plasmodium falciparum [2]
  IC50: 0.0012 µM
[6]
  Activity: Non-toxic
[3]
  solubility: < 5 µM
[7]
  selectivity ratio: > 1000
[4]
  solubility: 6.3 µM (≈ 2.64 µg/mL)

## CS(=O)(=O)c1ccc(-c2cnc3ccc(-c4cccc(C(=O)NCCO)c4)nn23)cc1
Liver microsome [8]
  Stability: Unstable
Liver
  Stability: Unstable
[3]
  solubility: > 100 µM
Liver microsome [9]
  Stability: Unstable
[4]
  solubility: > 200 µM

## C[S+]([O-])c1ccc(-c2cnc3ccc(-c4cccc(S(C)(=O)=O)c4)nn23)cc1 (stereo not drawn)
Liver microsome [8]
  Stability: Stable
Plasmodium falciparum [1]
  IC50: 0.0065 µM
Liver
  Stability: Stable
[3]
  solubility: 98 µM (≈ 40.3 µg/mL)
Liver microsome [9]
  Stability: Stable
Plasmodium berghei
  Activity: 99.7%
  MSD: 14 days
[4]
  solubility: 207 µM (≈ 85.2 µg/mL)

## C[S+]([O-])c1cccc(-c2ccc3ncc(-c4ccc(S(C)(=O)=O)cc4)n3n2)c1 (stereo not drawn)
Liver microsome [8]
  Stability: Unstable
Plasmodium falciparum [1]
  IC50: 0.039 µM
Plasmodium falciparum [2]
  IC50: 0.036 µM
[10]
  concentration at 4 h: 0.49 µM
Liver
  Stability: Unstable
[3]
  solubility: 157 µM (≈ 64.6 µg/mL)
[11]
  concentration at 1 h: 0.59 µM
Liver microsome [9]
  Stability: Unstable
[12]
  IC50: 4 µM
Plasmodium berghei
  Activity: 99.8%
  MSD: 14 days
[4]
  solubility: 188 µM (≈ 77.4 µg/mL)

## CS(=O)(=O)c1ccc(-c2cnc3ccc(-c4cncc(N)c4)nn23)cc1
Plasmodium falciparum [1]
  IC50: 0.069 µM
Plasmodium falciparum [2]
  IC50: 0.055 µM
[3]
  solubility: 15 µM (≈ 5.48 µg/mL)
[4]
  solubility: 174 µM (≈ 63.6 µg/mL)

## CS(=O)(=O)c1cncc(-c2ccc3ncc(-c4ccc(S(=O)(=O)C5CC5)cc4)n3n2)c1
Plasmodium falciparum [1]
  IC50: 0.662 µM
Plasmodium falciparum [2]
  IC50: 0.484 µM
[3]
  solubility: < 5 µM
[4]
  solubility: < 5 µM

## CS(=O)(=O)c1ccc(-c2cnc3ccc(-c4cccc(C(=O)N5CCC(O)CC5)c4)nn23)cc1
Liver microsome [8]
  Stability: Stable
Plasmodium falciparum [1]
  IC50: 0.0065 µM
Liver
  Stability: Stable
[3]
  solubility: 178 µM (≈ 84.8 µg/mL)
Liver microsome [9]
  Stability: Stable
[4]
  solubility: > 200 µM

## CS(=O)(=O)c1ccc(-c2cnc3ccc(-c4cccc(S(=O)(=O)CCO)c4)nn23)cc1
Plasmodium falciparum [1]
  IC50: 0.0022 µM
[3]
  solubility: 8.6 µM (≈ 3.93 µg/mL)
[4]
  solubility: 190 µM (≈ 86.9 µg/mL)

## CS(=O)(=O)c1cccc(-c2ccc3ncc(-c4ccc(C(=O)N5CCNCC5)cc4)n3n2)c1
Liver microsome [8]
  Stability: Stable
Liver
  Stability: Stable
Liver microsome [9]
  Stability: Stable
Plasmodium berghei
  Activity: <40%
  MSD: 4 days

## CS(=O)(=O)c1ccc(-c2cnc3ccc(-c4cncc(C(F)(F)F)c4)nn23)cc1
Plasmodium falciparum [1]
  IC50: 1.05 µM
[3]
  solubility: < 5 µM
[4]
  solubility: < 5 µM

## CS(=O)(=O)c1ccc(-c2cnc3ccc(-c4cccc(S(=O)(=O)C5CC5)c4)nn23)cn1
Plasmodium falciparum [1]
  IC50: 0.0033 µM
Plasmodium falciparum [2]
  IC50: 0.002 µM
[3]
  solubility: < 5 µM
[4]
  solubility: < 5 µM

## CS(=O)(=O)c1cccc(-c2ccc3ncc(-c4ccc(S(=O)(=O)N5CCNCC5)cc4)n3n2)c1
Liver microsome [8]
  Stability: Unstable
Plasmodium falciparum [1]
  IC50: 0.014 µM
Plasmodium falciparum [2]
  IC50: 0.0088 µM
Liver
  Stability: Unstable
[3]
  solubility: 162 µM (≈ 80.6 µg/mL)
Liver microsome [9]
  Stability: Unstable
[4]
  solubility: 166 µM (≈ 82.6 µg/mL)

Source: ChEMBL document CHEMBL3352608, “Medicinal chemistry optimization of antiplasmodial imidazopyridazine hits from high throughput screening of a softfocus kinase library: part 2” (J Med Chem, 2014)
